This is an account of results in ChEMBL document CHEMBL4414562, “Discovery of the First in Vivo Active Inhibitors of the Soluble Epoxide Hydrolase Phosphatase Domain” (J Med Chem, 2019).

The term Kd denotes the concentration at which binding is half-saturated. The term IC50 denotes the concentration needed to halve the response being measured. Broadly, the Ki is the dissociation constant of the complex between target and ligand, obtained from inhibition or displacement. As usually defined, the Cmax is the highest concentration seen after dosing.

Active and inactive are the calls of the source. No cut-off for these calls is given here. Bounds are passed on as bounds.

Data set [1] deals with T1, Bifunctional epoxide hydrolase 2 (Homo sapiens) (UniProt P34913).
T1 sequence (whole entry): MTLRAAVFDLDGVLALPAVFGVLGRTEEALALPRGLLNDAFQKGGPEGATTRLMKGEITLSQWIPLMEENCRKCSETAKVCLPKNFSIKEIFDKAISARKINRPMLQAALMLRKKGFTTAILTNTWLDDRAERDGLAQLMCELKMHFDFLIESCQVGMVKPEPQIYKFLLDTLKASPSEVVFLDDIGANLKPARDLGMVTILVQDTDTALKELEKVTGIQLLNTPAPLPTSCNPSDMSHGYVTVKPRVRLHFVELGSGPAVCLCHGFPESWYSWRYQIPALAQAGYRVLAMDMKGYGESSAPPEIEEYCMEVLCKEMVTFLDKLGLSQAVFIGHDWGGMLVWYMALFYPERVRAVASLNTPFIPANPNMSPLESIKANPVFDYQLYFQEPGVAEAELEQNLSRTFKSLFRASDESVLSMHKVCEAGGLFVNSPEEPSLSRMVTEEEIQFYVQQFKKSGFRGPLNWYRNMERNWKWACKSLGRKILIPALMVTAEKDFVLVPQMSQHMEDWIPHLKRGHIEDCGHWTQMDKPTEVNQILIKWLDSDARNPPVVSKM
The data set is described as follows: Induction of stabilization of hexa-His-tagged human soluble epoxide hydrolase C-terminal hydrolase domain expressed in Escherichia coli BL21(DE3) at 50 uM by differential scanning fluorimetry.

Data set [2] in a line: Binding affinity to hexa-His-tagged human soluble epoxide hydrolase N-terminal phosphatase domain expressed in Escherichia coli BL21(DE3) by ITC assay. The essentials:
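Inverse-mode ITC with 185 μM freshly prepared sEH-P in the syringe and inhibitor in the cell. Both in 50 mM acetate, 10 mM MgCl2, 5% glycerol, pH 5.75 with 2% DMSO. Run at 25 °C, 350 rpm stirring, 20−25 injections of 8−10 μL, 200 s spacing. Inhibitor concentration chosen to optimize curve shape. Heats fitted to a single-site model.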
(In general: ITC needs no label: the signal is the heat of the interaction.)

Data set [3] has as its target Prostaglandin G/H synthase 1 (Homo sapiens, UniProt P23219). The data set is described as follows: Inhibition of COX1 in A23187-stimulated human platelets assessed as reduction in TXA2 production. Put shortly:
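Washed human platelets preincubated with increasing compound concentrations, then challenged with calcium ionophore A23187. TXB2 (stable TXA2 metabolite) in supernatant quantified by LC−MS/MS with TXB2-d4 internal standard.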

Data set [4] addresses T2, Oxysterols receptor LXR-alpha (Homo sapiens) (UniProt Q13133).
T2 sequence (whole entry): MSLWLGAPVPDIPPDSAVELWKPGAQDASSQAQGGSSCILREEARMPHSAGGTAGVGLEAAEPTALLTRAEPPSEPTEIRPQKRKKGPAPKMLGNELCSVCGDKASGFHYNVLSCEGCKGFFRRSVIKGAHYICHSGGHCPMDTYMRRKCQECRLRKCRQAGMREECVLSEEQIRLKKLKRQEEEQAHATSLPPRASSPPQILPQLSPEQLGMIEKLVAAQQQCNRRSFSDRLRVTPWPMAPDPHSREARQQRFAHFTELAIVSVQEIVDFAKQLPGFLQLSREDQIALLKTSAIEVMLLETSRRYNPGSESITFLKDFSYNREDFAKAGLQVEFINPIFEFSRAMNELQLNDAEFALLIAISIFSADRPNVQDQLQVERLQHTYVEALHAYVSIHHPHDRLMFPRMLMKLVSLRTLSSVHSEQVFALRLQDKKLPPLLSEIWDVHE
Description: Activation of Gal4-fused human LXRalpha LBD transfected in HEK293T cells at 10 uM after 12 to 14 hrs by luciferase reporter gene assay. The format is cell-based. Put shortly: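 Gal4–human nuclear receptor LBD fusion (pFA-CMV-hNR-LBD) co-transfected with pFR-Luc and pRL-SV40 (Lipofectamine LTX) into HEK293T cells seeded the day before. 5 h post-transfection, compound added in Opti-MEM with 0.1% DMSO and incubated 12−14 h. Dual-Glo firefly/Renilla luciferase read. Activation expressed relative to reference agonist at 1 μM. Triplicates, ≥3 independent experiments.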
For orientation: In a reporter assay the amount or activity of a reporter protein is the signal.

The target of data set [5] is T3, Bifunctional epoxide hydrolase 2 (Mus musculus, UniProt P34914).
T3 sequence (P34914 whole entry): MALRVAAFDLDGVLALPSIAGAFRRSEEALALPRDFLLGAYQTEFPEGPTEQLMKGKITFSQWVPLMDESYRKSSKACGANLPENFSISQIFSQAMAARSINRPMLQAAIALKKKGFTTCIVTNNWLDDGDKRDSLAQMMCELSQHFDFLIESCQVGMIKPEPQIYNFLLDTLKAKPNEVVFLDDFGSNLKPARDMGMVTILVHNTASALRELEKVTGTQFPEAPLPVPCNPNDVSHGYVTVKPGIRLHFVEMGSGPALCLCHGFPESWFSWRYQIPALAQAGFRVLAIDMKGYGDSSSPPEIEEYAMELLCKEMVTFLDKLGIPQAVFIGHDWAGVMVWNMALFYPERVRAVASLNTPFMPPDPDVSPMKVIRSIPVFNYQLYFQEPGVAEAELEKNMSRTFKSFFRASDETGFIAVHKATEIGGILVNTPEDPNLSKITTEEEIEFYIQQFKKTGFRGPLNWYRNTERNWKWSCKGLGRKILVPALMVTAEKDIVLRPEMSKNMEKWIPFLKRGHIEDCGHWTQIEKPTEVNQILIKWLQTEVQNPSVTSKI
The data set is described as follows: Inhibition of hydrolase activity of full length mouse soluble epoxide hydrolase pre-incubated for 30 mins before PHOME substrate addition by fluorescence based assay. The essentials:
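Hydrolase assay with 0.1 μM full-length enzyme in Bis-Tris pH 7 containing 0.1 mg/mL BSA and 0.01% Triton X-100. […] Reaction started with PHOME (50 μM final). 6-Methoxynaphthaldehyde fluorescence (ex 330/em 465 nm) read every minute for 45 min. Triplicates.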

The target in data set [6] is T4, Bifunctional epoxide hydrolase 2 (Homo sapiens, UniProt P34913).
T4 sequence (P34913 whole entry): T1 sequence (whole entry)
Description: Competitive inhibition of full length human soluble epoxide hydrolase pre-incubated for 30 mins before DiFMUP substrate addition by fluorescence based assay.

The nature of data set [7]: Cmax in Sprague-Dawley rat at 30 mg/kg, po monitored over 8 hrs by LC-MS analysis. The format is ADME, organism-based. Details: dose 30 mg/kg, route oral. The note with it: in vivo. The essentials:
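Male Sprague-Dawley rats (n = 3) given a single oral dose of 30 mg/kg. Plasma compound concentration followed over 8 h. Cmax and half-life derived from the plasma concentration–time profile.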

Data set [8] deals with Rattus norvegicus. The data set is described as follows: Inhibition of sEH-P in Sprague-Dawley rat assessed as effect on ratio of sn1-18:1 LPA to corresponding monoacylglycerol species in plasma at 30 mg/kg, po after 8 hrs by LC-MS/MS analysis. The format is functional, organism-based. Put shortly:
(§1)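 Male Sprague-Dawley rats given a single oral dose of 30 mg/kg or vehicle (n = 3 per group). Plasma collected 8 h later. Epoxy fatty acid/diol ratios and LPA/corresponding MAG ratios quantified by LC−MS/MS.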

Data set [9] concerns Rattus norvegicus. The data set is described as follows: Inhibition of sEH-P in Sprague-Dawley rat assessed as effect on ratio of sn1-18:2 LPA to corresponding monoacylglycerol species in plasma at 30 mg/kg, po after 8 hrs by LC-MS/MS analysis. The data set is classed as functional, organism-based. Put shortly:
as §1

For data set [10], the target named is T4, Bifunctional epoxide hydrolase 2. The data set is described as follows: Inhibition of phosphatase activity of full length human soluble epoxide hydrolase pre-incubated for 30 mins before FDP substrate addition by fluorescence based assay.

Prostaglandin G/H synthase 1, sequence (P23219 whole entry): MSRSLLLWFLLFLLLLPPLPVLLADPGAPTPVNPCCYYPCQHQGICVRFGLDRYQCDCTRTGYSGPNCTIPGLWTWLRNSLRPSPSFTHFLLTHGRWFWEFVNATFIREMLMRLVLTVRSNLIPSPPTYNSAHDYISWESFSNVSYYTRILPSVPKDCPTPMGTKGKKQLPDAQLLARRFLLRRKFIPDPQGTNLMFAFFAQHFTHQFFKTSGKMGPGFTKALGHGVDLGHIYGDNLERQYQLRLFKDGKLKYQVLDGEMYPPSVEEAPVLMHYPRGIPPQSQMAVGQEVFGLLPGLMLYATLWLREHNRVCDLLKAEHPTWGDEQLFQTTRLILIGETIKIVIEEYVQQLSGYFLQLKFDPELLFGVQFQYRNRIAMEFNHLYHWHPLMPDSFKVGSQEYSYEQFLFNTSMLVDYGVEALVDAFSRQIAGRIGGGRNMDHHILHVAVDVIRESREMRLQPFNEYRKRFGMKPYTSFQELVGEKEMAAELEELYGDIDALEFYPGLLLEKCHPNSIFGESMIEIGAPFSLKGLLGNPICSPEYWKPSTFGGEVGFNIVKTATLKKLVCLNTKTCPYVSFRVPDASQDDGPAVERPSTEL

Turning to `O=C(O)CCCc1nc(-c2ccc(Cl)c(Cl)c2)c(-c2ccccc2)o1`, the outcome in data set [1] and in data set [4] was inactive. Moreover, the Kd in data set [2] was found to be 300 nM. For the same molecule, the IC50 in [3] was 1200 nM; in [5] it was over 30 µM. In data set [6], this molecule displayed a Ki of 4.8 µM. In addition, the Cmax in [7] is 128 µM. Besides, the inhibition result in the data set with Rattus norvegicus [8] and in the data set with Rattus norvegicus [9] was “Active” throughout.

As to `O=C(O)CCc1nc(-c2ccccc2)c(-c2ccccc2)o1` [OXAPROZIN], the result in data set [4] was inactive. Further, the values for the IC50 in [10] and in data set [5] were 70 µM and over 300 µM, respectively.
